Measurements from paper PMC5817033 (Nuclear medicine and biology, 2017).
Where “and” joins values, the source holds several entries; their conditions need not be identical. Equal entries are not always repeated. Where two headings read alike, the source gives them in different places.

Experiments:
[1] = Ex-vivo biodistribution of ^18F-1 co-injected with ^131I-OIH in normal rats; design: species or system Sprague-Dawley rats; details: mean ± SD
[2] = normal rats, mean ± SD, cited from earlier work
[3] = cited from earlier work
[4] = cited from earlier work; remark: listed apart in the source
[5] = rat plasma, ultrafiltration, mean of duplicate
[6] = rat blood, mean of duplicate
[7] = rat urine collected for 10 min after i.v. injection
[8] = pH 7, room temperature, over 23 hours after labeling
[9] = rats, 1 h post injection; cited from earlier work
[10] = Thermal stability of labeling precursor by HPLC; type: physicochemical; details: 110 °C for 1 hour
In short: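 Tosylate labeling precursor heated at 110 °C for 1 hour. Stability is judged by comparing its HPLC chromatograms before and after heating.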

## O=C(O)CNC(=O)c1ccccc1[131I] [OIH, ^131I-orthoidodohippurate]
[1]; 10 min after i.v. injection
  Blood activity: 4.5 ± 0.4 %ID
  Bowel activity (intestines and stomach): 1.3 ± 0.6 %ID
  Heart activity: 0.1 ± 0.0 %ID
  Kidney activity: 5.2 ± 1.6 %ID
  Liver activity: 2.8 ± 0.6 %ID
  Lung activity: 0.3 ± 0.1 %ID
  Spleen activity: 0.1 ± 0.0 %ID
  Urine activity: 54.4 ± 6.9 %ID
[1]; 60 min after i.v. injection
  Blood activity: 0.8 ± 0.1 %ID
  Bowel activity (intestines and stomach): 1.1 ± 0.2 %ID
  Heart activity: 0.0 ± 0.0 %ID
  Kidney activity: 1.0 ± 0.8 %ID
  Liver activity: 0.6 ± 0.1 %ID
  Lung activity: 0.1 ± 0.1 %ID
  Spleen activity: 0.0 ± 0.0 %ID
  Urine activity: 84.8 ± 3.8 %ID
[2]; 10 min after injection
  Blood activity: 5.8 ± 1.0 %ID
  Bowel activity (intestines and stomach): 1.8 ± 0.2 %ID
  Heart activity: 0.2 ± 0.0 %ID
  Kidney activity: 4.8 ± 0.8 %ID
  Liver activity: 3.0 ± 0.9 %ID
  Lung activity: 0.4 ± 0.1 %ID
  Spleen activity: 0.1± 0.0 %ID
  Urine activity: 54.2 ± 9.2 %ID
[2]; 60 min after injection
  Blood activity: 0.5 ± 0.4 %ID
  Bowel activity (intestines and stomach): 1.2 ± 0.5 %ID
  Heart activity: 0.1 ± 0.0 %ID
  Kidney activity: 0.5 ± 0.2 %ID
  Liver activity: 0.5 ± 0.1 %ID
  Lung activity: 0.1 ± 0.1 %ID
  Spleen activity: 0.1 ± 0.1 %ID
  Urine activity: 80.2 ± 5.3 %ID
[3]
  Plasma protein binding: 44%
[4]
  Red cell uptake: 35%

## O=C([O-])CN(CC[18F])CC(=O)[O-].[C-]#[O+].[C-]#[O+].[C-]#[O+].[Re+] [^18F-1, rhenium-tricarbonyl-N-(2-[^18F]fluoroethyl)iminodiacetic acid]
[1]; 10 min
  %Urine: urine activity as a percentage of ^131I-OIH (^18F/^131I-OIH ratio): 92% and 92 ± 14%
[1]; 10 min after i.v. injection
  Blood activity: 5.2 ± 0.7 %ID
  Bone uptake: 0.08 ± 0.01 %ID/g
  Bowel activity (intestines and stomach): 2.1 ± 1.7 %ID
  Heart activity: 0.1 ± 0.0 %ID
  Kidney activity: 9.4 ± 2.0 %ID
  Liver activity: 5.6 ± 0.3 %ID
  Lung activity: 0.4 ± 0.1 %ID
  Spleen activity: 0.1 ± 0.0 %ID
  Urine activity: 49.3 ± 3.7 %ID
[1]; 60 min
  %Urine: urine activity as a percentage of ^131I-OIH (^18F/^131I-OIH ratio): 95% and 95 ± 5%
[1]; 60 min after i.v. injection
  Blood activity: 0.3 ± 0.1 %ID
  Bowel activity (intestines and stomach): 3.9 ± 2.0 %ID
  Heart activity: 0.0 ± 0.0 %ID
  Kidney activity: 1.0 ± 0.7 %ID
  Liver activity: 0.4 ± 0.1 %ID
  Lung activity: 0.1 ± 0.1 %ID
  Spleen activity: 0.0 ± 0.0 %ID
  Urine activity: 80.5 ± 4.4 %ID
[5]
  Plasma protein binding (PPB): 87%
[6]
  Erythrocyte uptake (RCB): 21%
[7]
  In vivo stability: HPLC analysis of urine for metabolites: only the intact parent compound
[8]
  In vitro stability of formulated solution (HPLC): No measurable decomposition

## O=C(O)CNC(=O)c1ccc([18F])cc1 [^18F-PFH, p-^18F-fluorohippuran]
[9]
  Activity in blood: ~ 0.3 %ID
  Activity in urine: ~ 81 % ID

## ^99mTc(CO)3(2-fluoroethyl)iminodiacetic acid [^99mTc-1]
[2]; 10 min
  %Urine: urine activity as a percentage of ^131I-OIH (^99mTc/^131I-OIH ratio): 100 ± 4%
[2]; 10 min after injection
  Blood activity: 5.1 ± 0.9 %ID
  Bowel activity (intestines and stomach): 2.9 ± 0.5 %ID
  Heart activity: 0.1 ± 0.0 %ID
  Kidney activity: 6.6 ± 2.1 %ID
  Liver activity: 5.9 ± 0.8 %ID
  Lung activity: 0.4 ± 0.2 %ID
  Spleen activity: 0.1 ± 0.0 %ID
  Urine activity: 54.1 ± 7.2 %ID
[2]; 60 min
  %Urine: urine activity as a percentage of ^131I-OIH (^99mTc/^131I-OIH ratio): 99 ± 2%
[2]; 60 min after injection
  Blood activity: 0.3 %ID and 0.3 ± 0.1 %ID
  Bowel activity (intestines and stomach): 2.9 ± 1.4 %ID
  Heart activity: 0.0 ± 0.0 %ID
  Kidney activity: 0.7 ± 0.2 %ID
  Liver activity: 0.8 ± 0.1 %ID
  Lung activity: 0.1 ± 0.1 %ID
  Spleen activity: 0.1 ± 0.2 %ID
  Urine activity: 79.2 ± 6.4 %ID
[4]; rats
  Erythrocyte uptake: 20%

## rhenium-tricarbonyl-N-(2-(4-methylbenzenesulphonate)ethyl))iminodiacetic acid [Re-OTs]
[10]
  Stability on heating (HPLC): stable
